In article PMC5974556 (ChemistryOpen, 2018):
In brackets after ≈: the same amount, converted by molar mass. Counter-ions that a name gives are not always drawn. Marks after values point to notes of the source that are not given here.

Assays:
[1] = Water solubility, shake flask method in 0.1 M phosphate buffer pH 6.8; type: physicochemical; settings: 37 °C, pH 6.8, aqueous buffer, thermodynamic from solid
Outline: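 Excess solid added to 1 mL sodium phosphate buffer, pH 6.8. Two conditions: 90 min sonication at 37 °C, or 30 min sonication at 37 °C, 23 h shaking at 300 rpm, then 30 min sonication. Centrifuged 14000 rpm for 5 min, filtered (0.2 µm) at 37 °C and diluted in DMSO. Quantified by LC at maximum absorbance against standard curves; independent triplicates.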

[2] = Ferric reducing antioxidant power; settings: chemical antioxidant capacity, n=3
Outline: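 FRAP reagent made from acetate buffer, TPTZ in ethanol and FeCl3·6H2O in dilute HCl, mixed 10:1:1, with TPTZ and iron solutions fresh daily. Sample mixed with reagent 1:9, absorbance read at 593 nm after 4 min. Values expressed as Trolox equivalents by linear regression on a Trolox standard curve; α-tocopherol positive control.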

[3] = system: Caco‐2 cells; assay: Mitochondria activity; type: cell-based; settings: Homo sapiens, Caco-2, 72 h, read-out: Caco‐2 IC50 MTT
Outline: (§1)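 Cells kept in DMEM+glutamax with 1% NEAA, 1% P/S and 10% FBS at 37 °C, 10% CO2. Seeded 2×10^4 per well for 24 h, then exposed 72 h to test compound at various concentrations in serum-free medium, in triplicate. MTT (5 mg/mL in PBS) added for 2 h, formazan dissolved in DMSO, read at 570 nm. IC50 from % survival; doxorubicin control; MTT and SRB data pooled, mean ± SD, n≥6.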

[4] = system: Caco‐2 cells; assay: Protein content; type: cell-based; settings: Homo sapiens, Caco-2, 72 h, read-out: Caco‐2 IC50 SRB
Outline: (§2)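 Seeded 2×10^4 cells per well for 24 h, then treated with or without test compound for three days, in triplicate. Fixed with 50% TCA for 1 h at 4 °C, washed and dried. Stained 30 min at 4 °C with 0.4% sulforhodamine B in 1% acetic acid, rinsed with 1% acetic acid. Dye redissolved in Tris buffer, absorbance read at 490 nm. Doxorubicin control; MTT and SRB data pooled, mean ± SD, n≥6.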

[5] = system: EA.hy926 cells; assay: Mitochondria activity; type: cell-based; settings: Homo sapiens, EA.hy 926, 72 h, read-out: EA.hy926 IC50 MTT
Outline: as §1

[6] = system: EA.hy926 cells; assay: Protein content; type: cell-based; settings: Homo sapiens, EA.hy 926, 72 h, read-out: EA.hy926 IC50 SRB
Outline: as §2

[7] = system: HT‐29 cells; assay: Mitochondria activity; type: cell-based; settings: Homo sapiens, HT-29, 72 h, read-out: HT‐29 IC50 MTT
Outline: as §1

[8] = system: HT‐29 cells; assay: Protein content; type: cell-based; settings: Homo sapiens, HT-29, 72 h, read-out: HT‐29 IC50 SRB
Outline: as §2

[9] = system: HepG2 cells; assay: Mitochondria activity; type: cell-based; settings: Homo sapiens, HepG2, 72 h, read-out: HepG2 IC50 MTT
Outline: as §1

[10] = system: HepG2 cells; assay: Protein content; type: cell-based; settings: Homo sapiens, HepG2, 72 h, read-out: HepG2 IC50 SRB
Outline: as §2

[11] = system: Caco‐2 cells; assay: Intracellular ROS; type: cell-based, human; settings: protein content normalization, mean±SD, n≥3
Outline: (§3)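 Cells grown in DMEM+glutamax with 1% NEAA, 1% P/S and 10% FBS at 37 °C, 10% CO2. Seeded at 2×10^4 cells/well for 24 h, then confluent cells were exposed to test compound at 1 or 10 µM in serum-free medium, with NAC as control. Cells were washed, loaded with DCFH-DA for 30 min, then kept 1 h in phenol red-free DMEM. Fluorescence read at ex 485/em 535 nm, normalised to same-well SRB protein (490 nm) and given as % of untreated cells. Mean ± SD, n≥3; two-tailed t-test with unequal variances.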

[12] = system: EA.hy926 cells; assay: Intracellular ROS; type: cell-based; settings: Homo sapiens; for activity at 1 µM: EA.hy 926, read-out: Intracellular ROS, percentage compared to the untreated control cells (ROS/SRB), EA.hy926, 1 μM; for activity at 10 µM: EA.hy 926, read-out: Intracellular ROS, percentage compared to the untreated control cells (ROS/SRB), EA.hy926, 10 μM
Outline: as §3

[13] = system: HT‐29 cells; assay: Intracellular ROS; type: cell-based; settings: Homo sapiens; for activity at 1 µM: HT-29, read-out: Intracellular ROS, percentage compared to the untreated control cells (ROS/SRB), HT‐29, 1 μM; for activity at 10 µM: HT-29, read-out: Intracellular ROS, percentage compared to the untreated control cells (ROS/SRB), HT‐29, 10 μM
Outline: as §3

[14] = system: HepG2 cells; assay: Intracellular ROS; type: cell-based; settings: Homo sapiens; for activity at 1 µM: HepG2, read-out: Intracellular ROS, percentage compared to the untreated control cells (ROS/SRB), HepG2, 1 μM; for activity at 10 µM: HepG2, read-out: Intracellular ROS, percentage compared to the untreated control cells (ROS/SRB), HepG2, 10 μM
Outline: as §3

SMILES | solubility at 90 min [1] | solubility at 24 h [1] | FRAP [2] | IC50 [3] | IC50 [4] | IC50 [5] | IC50 [6] | IC50 [7] | IC50 [8] | IC50 [9] | IC50 [10] | Intracellular ROS, percentage compared to the untreated control cells (ROS/SRB), Caco‐2, 1 μM [11] | Intracellular ROS, percentage compared to the untreated control cells (ROS/SRB), Caco‐2, 10 μM [11] | activity at 1 µM [12] | activity at 10 µM [12] | activity at 1 µM [13] | activity at 10 µM [13] | activity at 1 µM [14] | activity at 10 µM [14]
CC(C)CNC(=C\C(=O)/C=C/c1cccnc1)/C=C/c1cccnc1 [5 a, (1E,4Z,6E)‐5‐Isobutylamino‐1,7‐di(pyridin‐3‐yl)hepta‐1,4,6‐trien‐3‐one] | 168 ± 6 µM (≈ 56.2 µg/mL) | 303 ± 16 µM (≈ 101 µg/mL) | 0.03 Trolox equiv per μM | 45.3 ± 10.5 µM | 31.6 ± 9 µM | 33 ± 9.5 µM | 35.9 ± 7.2 µM | 37.6 ± 1.8 µM | 30.9 ± 10.9 µM | 26.2 ± 0.3 µM | 20.8 ± 1.5 µM | 109.8±7.4% | 114.7±3.1^[b] % | 88.7 ± 9.3% | 93.4 ± 14.6% | 103 ± 11.1% | 84.1 ± 2.5% | 90.7 ± 13.7% | 94 ± 4.6%
O=C(/C=C(/C=C/c1cccnc1)NC1CCCCC1)/C=C/c1cccnc1 [5 b, (1E,4Z,6E)‐5‐Cyclohexylamino‐1,7‐di(pyridin‐3‐yl)hepta‐1,4,6‐trien‐3‐one] | 11.3 ± 0.6 µM (≈ 4.06 µg/mL) | 12.2 ± 0.6 µM (≈ 4.39 µg/mL) | 0.00 Trolox equiv per μM | 65.6 ± 2.1 µM | 60.8 ± 6 µM | 40.2 ± 1.4 µM | 53 ± 1.9 µM | 36.4 ± 7.9 µM | 19.4 ± 0.9 µM | > 75 µM | > 75 µM | 101.3±0.9% | 117.7±5.6^[b] % | 89.1 ± 4.2% | 114 ± 9.5% | 93.7 ± 13.2% | 90.6 ± 2.8% | 92.3 ± 7.8% | 98.8 ± 4.6%
COCCNC(=C\C(=O)/C=C/c1cccnc1)/C=C/c1cccnc1 [5 c, (1E,4Z,6E)‐5‐(2‐Methoxyethylamino)‐1,7‐di(pyridin‐3‐yl)hepta‐1,4,6‐trien‐3‐one] | 895 ± 18 µM (≈ 300 µg/mL) | 2280 ± 174 µM (≈ 766 µg/mL) | 0.00 Trolox equiv per μM | 53.8 ± 0.6 µM | 49.1 ± 0.6 µM | 60 ± 10.5 µM | 63 ± 8.3 µM | 55.3 ± 12.5 µM | 46 ± 15.8 µM | 56.7 ± 3.7 µM | 66.4 ± 1.3 µM | 102.4±8.8% | 243.2±17.5^[b] % | 83.7 ± 6.7% | 89.5 ± 2.7% | 100 ± 5.8% | 88.1 ± 3.6% | 94.8 ± 4% | 88.4 ± 5.3%
COCCCNC(=C\C(=O)/C=C/c1cccnc1)/C=C/c1cccnc1 [5 d, (1E,4Z,6E)‐5‐(3‐Methoxypropylamino)‐1,7‐di(pyridin‐3‐yl)hepta‐1,4,6‐trien‐3‐one] | 897.4 ± 1.1 µM (≈ 314 µg/mL) | 2310 ± 90 µM (≈ 808 µg/mL) | 0.01 Trolox equiv per μM | 28.5 ± 3.5 µM | 36 ± 0.1 µM | 70.6 ± 2.5 µM | 72.7 ± 3.7 µM | 59.6 ± 7.7 µM | 51.5 ± 6.1 µM | > 75 µM | > 75 µM | 101.5±9.2% | 110.6±5.3^[b] % | 102 ± 5.8% | 98.3 ± 2% | 102 ± 19.4% | 95.1 ± 14% | 92.3 ± 4.6% | 89.4 ± 3.1%
O=C(/C=C(/C=C/c1cccnc1)NCCO)/C=C/c1cccnc1 [5 e, (1E,4Z,6E)‐5‐(2‐Hydroxyethylamino)‐1,7‐di(pyridin‐3‐yl)hepta‐1,4,6‐trien‐3‐one] | 4350 ± 260 µM (≈ 1400 µg/mL) | 4850 ± 140 µM (≈ 1560 µg/mL) | 0.04 Trolox equiv per μM | > 75 µM | > 75 µM | > 75 µM | > 75 µM | > 75 µM | > 75 µM | > 75 µM | > 75 µM | 111.4±8.9% | 118.6±2.8^[c] % | 102 ± 1.6% | 115 ± 7.6% | 93.9 ± 5.5% | 110 ± 3.7% | 88.6 ± 15.2% | 92.1 ± 5.1%
COc1cccc2c1C(=O)c1c(O)c3c(c(O)c1C2=O)C[C@@](O)(C(=O)CO)C[C@@H]3O[C@H]1C[C@H](N)[C@H](O)[C@H](C)O1 [Dox, doxorubicin hydrochloride, reference compound] | – | – | – | 11.1 ± 1 µM | 12.1 ± 0.8 µM | 1.4 ± 0.5 µM | 1.4 ± 0.3 µM | 4 ± 0.9 µM | 3.5 ± 0.4 µM | 5.5 ± 1.4 µM | 2.5 ± 1.2 µM | – | – | – | – | – | – | – | –
CC(=O)N[C@@H](CS)C(=O)O [N‐acetyl‐L‐cysteine, reference compound] | – | – | – | > 75 µM | > 75 µM | – | – | – | – | – | – | 55.7±5.8^[c] % | 47.8±2.6^[c] % | 79.6 ± 11.1% | 79.6 ± 7.4% | 90.1 ± 12% | 87.7 ± 3.7% | 73.1 ± 2.7% | 70.5 ± 3.1%
Cc1c(C)c2c(c(C)c1O)CC[C@@](C)(CCC[C@H](C)CCC[C@H](C)CCCC(C)C)O2 [α‐tocopherol, reference compound] | – | – | 0.76 Trolox equiv per μM | – | – | – | – | – | – | – | – | – | – | – | – | – | – | – | –
